# Measured values collected from several papers.
# Target: Serine/threonine-protein kinase Nek7 (NEK7, Homo sapiens, UniProt Q8TDX7)
SMILES,observed,mode,technique,cells,tested at,endpoint,result
CN([C@@H]1CCc2c(CC(=O)O)c3cc(S(C)(=O)=O)ccc3n2C1)S(=O)(=O)c1ccc(F)cc1,cell-free assay,,competition with immobilised ligand,,1 µM,remaining binding,98%
CCN(CC)CCNC(=O)c1c(C)[nH]c(/C=C2\C(=O)Nc3ccc(F)cc32)c1C,enzyme activity,inhibitor,,,10 µM,inhibition,-6%
c1ccc(CNc2nc(N3CCOc4ccccc43)nc3c2CCCC3)cc1,target engagement in cells,inhibitor,chemoproteomics,,20 mM,inhibition,-6%
N#CC1c2c([nH]c3c(Cl)c(Cl)ccc23)C(=O)NC12CCCCC2 (racemic),thermal stability,,DSF,,10 µM,ΔTm,0.2 °C
Clc1ccc(Nc2nnc(Cc3ccncc3)c3ccccc23)cc1,cell-free assay,,,,0.5 µM,remaining signal,96.8%
CCCOc1ccc(OC)c(F)c1C(=O)c1ccc(C(=O)N[C@@H]2CNC[C@H]2NC(=O)c2ccc3[nH]ncc3c2)cc1,enzyme activity,inhibitor,,,10 µM,remaining activity,96%
O=C1NC(=O)c2cc(Nc3ccc(F)cc3)c(Nc3ccc(F)cc3)cc21,cell-free assay,,,,0.5 µM,remaining signal,103%
Cc1noc([C@H]2C[C@@H](c3ccc(C(F)(F)F)cc3)CN(C(=O)N3CCS(=O)(=O)C3)C2)n1,cell-free assay,,competition with immobilised ligand,,1 µM,remaining binding,100%
Nc1ncnc2occ(-c3ccc(NC(=O)Nc4cc(C(F)(F)F)ccc4F)cc3)c12,cell-free assay,inhibitor,,,20 µM,remaining signal,4%
Cn1c2c(c3ccc(Cl)c(Cl)c31)C(C#N)C1(CCN(C(=O)OC(C)(C)C)CC1)NC2=O (racemic),thermal stability,,DSF,,10 µM,ΔTm,0 °C
CCCCN(CCCC)C(=O)CN1C[C@H](c2cc(OC)c3c(c2)OCO3)[C@@H](C(=O)O)[C@@H]1CC(C)(C)CCC,cell-free assay,,competition with immobilised ligand,,1 µM,remaining binding,100%
Cc1ccc(C(=O)Nc2ccc(CN3CCN(C)CC3)c(C(F)(F)F)c2)cc1C#Cc1cnc2cccnn12,enzyme activity,inhibitor,,,23.5 nM,remaining activity,93%
Cn1c2c(c3ccc(Cl)c(Cl)c31)C(C#N)C(C)(C)NC2=O (stereo not shown),thermal stability,,DSF,,10 µM,ΔTm,-0.6 °C
O=c1nc(-c2ccccn2)sc2ccccc12,binding,,competition with immobilised ligand,,1 µM,remaining binding,75%
Cn1c2c(Cl)c(Cl)ccc2c2cn[nH]c(=O)c21,thermal stability,,DSF,,10 µM,ΔTm,0 °C
CN1CCN(c2cnc3c(C4CCN(C(=O)c5ccc(OC(F)(F)F)cc5N)CC4)ncnc3c2)CC1,cell-free assay,,competition with immobilised ligand,,1 µM,remaining binding,100%
CNC(=O)c1cc(Oc2ccc(NC(=O)Nc3ccc(Cl)c(C(F)(F)F)c3)cc2)ccn1,enzyme activity,inhibitor,,,10 µM,inhibition,-7%
O=C(Nc1cnn(-c2csc(C(=O)NC3COC3)c2)c1)Nc1ccccc1Cl,enzyme activity,inhibitor,,,5 µM,remaining activity,102%
Cc1c(C(=O)O)cc(-c2ccc(C3CCNCC3)cc2)c2ccc(-c3ccc(C(F)(F)F)cc3)cc12,binding,,competition with immobilised ligand,,1 µM,remaining binding,100%
CC(C)(C)c1nc2c(s1)c1nc(N)ncc1c1ccc(NS(=O)(=O)c3c(F)cccc3F)c(F)c12,enzyme activity,inhibitor,radiometric,,1 µM,remaining activity,27%
CO[C@@H](C)c1c(Nc2ccc([C@@H](N(C)C(=O)C3CCS(=O)(=O)CC3)C(F)(F)F)cc2)cnc2cc(Cl)nn12,cell-free assay,,competition with immobilised ligand,,1 µM,remaining binding,91%
CN1CCC2(CC1)NC(=O)c1c(c3ccc(Cl)c(Cl)c3n1C)C2C#N (racemic),thermal stability,,DSF,,10 µM,ΔTm,-0.4 °C
Cc1ccc(Nc2nccc(N(C)c3ccc4c(C)n(C)nc4c3)n2)cc1S(N)(=O)=O,enzyme activity,inhibitor,,,0.3 µM,inhibition,-6%
CCN1CCN(Cc2ccc(NC(=O)c3ccc(C)c(Oc4ccnc5[nH]ccc45)c3)cc2C(F)(F)F)CC1,target engagement in cells,inhibitor,chemoproteomics,A-375,0.5 µM,inhibition,-0.545%
CN1CC(Oc2cnc(C#N)cc2-c2ccn3nc(NC(=O)C4CC4)cc3c2)C1,enzyme activity,inhibitor,,,1 µM,inhibition,0%
CC1(C)NC(=O)c2[nH]c3c(Cl)c(Cl)ccc3c2C1C#N (stereo not shown),thermal stability,,DSF,,10 µM,ΔTm,-0.4 °C
Cc1ccc(NC(=O)c2ccc(C)c(C(F)(F)F)c2)cc1C#Cc1nn(C2CCC(O)CC2)c2ncnc(N)c12 (stereo not shown),cell-free assay,,,,10 µM,remaining signal,98%
Cc1cc(NC(=O)c2cccc3cc(-c4cccc5[nH]nc(N)c45)ccc23)ccc1F,enzyme activity,inhibitor,,,0.1 µM,activity vs control,96%
CCOc1cc(-c2nncn2C)ccc1Nc1ncc2cc(C)nc(NCC(C)(C)C)c2n1,enzyme activity,inhibitor,FRET,,1 µM,inhibition,< 15%
CS(=O)(=O)CCNCc1ccc(-c2ccc3ncnc(Nc4ccc(OCc5cccc(F)c5)c(Cl)c4)c3c2)o1,cell-free assay,,,,0.5 µM,remaining signal,98.7%
C[C@@]1(Cc2ccc(C#N)cc2)C(=O)N(c2cc(Cl)cc(Cl)c2)c2ncc(C(=O)NC3(c4nc(C5CCC5)no4)CC3)n21,cell-free assay,,competition with immobilised ligand,,1 µM,remaining binding,100%
